Rows were chosen to be rich in hits. Some 2.1% of all compounds tested hit in one or more screens of this group.
CHRM1 antagonist: human CHRM1 antagonism | CHO-K1 hM1, Fluo-8 calcium fluorescence, ACh EC80 antagonist | inhibition, % at 3 µM | 360,000 compounds, 1.3% hits;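 active = percent inhibition above its own plate's cutoff, namely the mean of that plate's compound wells plus 3 SD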;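 also: peak over basal fluorescence ratio during 140 s after agonist addition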
CHRM5 antagonist: blocks acetylcholine activation of human M5 receptor | P08912 | CHO-hM5 cells, Fluo-8 calcium fluorescence, ACh EC80 | inhibition, % at 3 µM | 360,000 compounds, 0.59% hits | AID 624040;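 active = inhibition above a per-plate cutoff, the mean of that plate's test compounds plus 3 SD, cut at about 27% in these data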
Target sequence (P08912 whole entry, looked up): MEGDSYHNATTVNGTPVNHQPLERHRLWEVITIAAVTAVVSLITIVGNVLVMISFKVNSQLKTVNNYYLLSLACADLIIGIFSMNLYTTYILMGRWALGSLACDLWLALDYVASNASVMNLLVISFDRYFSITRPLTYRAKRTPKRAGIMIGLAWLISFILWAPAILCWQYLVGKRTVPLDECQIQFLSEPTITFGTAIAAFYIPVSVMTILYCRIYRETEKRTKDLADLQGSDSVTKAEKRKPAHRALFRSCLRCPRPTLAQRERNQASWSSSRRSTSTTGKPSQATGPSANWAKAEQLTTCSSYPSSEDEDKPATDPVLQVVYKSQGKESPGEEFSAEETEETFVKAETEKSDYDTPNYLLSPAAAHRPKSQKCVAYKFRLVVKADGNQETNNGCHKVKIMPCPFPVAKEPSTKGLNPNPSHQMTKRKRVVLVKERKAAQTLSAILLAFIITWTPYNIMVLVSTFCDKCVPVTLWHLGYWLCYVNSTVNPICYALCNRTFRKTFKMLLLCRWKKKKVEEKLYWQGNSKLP
CHRM1 agonist: agonists of human M1 muscarinic receptor; P11229; CHO-K1 hM1, Fluo-8 calcium fluorescence, agonist mode; 0% DMSO, 100% acetylcholine EC100; activation, % at 3 µM; 360,000 compounds, 0.33% hits; AID 588814;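 active = activation above the run's mean compound activation plus 3 SD, cut at about 16% in these data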;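 also: peak over basal fluorescence ratio within a 140 s kinetic read after compound addition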
M5 ag: CHRM5 agonism in calcium assay; P08912; CHO-K1 hM5 cells, Fluo-8 calcium fluorescence; 0% DMSO wells, 100% maximal acetylcholine response; activation, % at 3 µM; 360,000 compounds, 0.19% hits; AID 624037;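 active = activation above the run's mean over test compounds plus 3 SD, cut at about 23% in these data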;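 also: signal is peak over basal fluorescence ratio across the kinetic read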
M5 PAM: CHRM5 positive allosteric modulation; activation, % at 3 µM; 360,000 compounds, 0.3% hits; CHO-K1 hM5, Fluo-8 calcium, ACh EC20 PAM; 0% = ACh EC20, 100% = ACh EC100; P08912;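 active = activation above the run cutoff, the mean activation of all test compounds plus 3 SD, cut at about 18% in these data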
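System: CHO-K1 hM5 cells. Reagent: acetylcholine, EC20 level. Compound dosing: single dose, 3 µM nominal final test concentration. Timing: Post-acetylcholine fluorescence recording 140 s. Detection: Fluo-8 calcium fluorescence. Read-out: % activation, ACh-normalized. Benchmarks: ACh EC20 and EC100 wells. Repeats: singlicate, one well per test compound.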
M1 PAM: human CHRM1 positive allosteric modulation; activation, % at 3 µM; 360,000 compounds, 0.088% hits; CHO-K1 hM1, Fluo-8 calcium fluorescence, ACh EC20; 0% = ACh EC20, 100% = maximal ACh; P11229; in the data active = activation above about 19%, passing the limit was not always enough
Each line names hits and unclear results; the compound was inactive in the other large screens.

O=c1c(-c2ccco2)[n+]([O-])c2ccccc2n1OCc1c(F)cccc1F	M5 PAM 19.2
COc1ccc(NC(=O)c2ccc(Cl)c(S(=O)(=O)N3CCc4ccccc4C3)c2)cn1	CHRM1 antagonist 18
CCOc1cccc(-c2c(C(=O)N/N=C/c3cccs3)nnn2-c2nonc2N)c1	CHRM1 agonist 19.9, M5 ag 28.3, M5 PAM 27.8
CCOC(=O)COc1ccc(S(=O)(=O)NCCC2=CCCCC2)cc1	none
O=C(c1ccccc1)c1ccc(C(=O)N2CCCC(C(F)(F)F)C2)cc1 (configuration not stated)	none
COC(=O)c1[nH]c2c(c1C)C(=O)CC(c1ccccc1)C2 (configuration not stated)	none
CC(C)c1ccc(NC(=O)c2cc(S(=O)(=O)N3CCCC3)c[nH]2)cc1	CHRM1 antagonist 35
COc1ccc(CNC(=O)CCN2C(=O)[C@@H]3Cc4ccccc4CN3C2=O)cc1	none
CCOC(=O)c1ccc(S(=O)(=O)Nc2cc(S(=O)(=O)Nc3ccc(OC)cc3)ccc2O)cc1	M5 PAM 18
CC(=O)n1c2ccccc2c2ccccc21	none
C/C(=N/OC(=O)c1c(-c2ccccc2Cl)noc1C)c1cnccn1	CHRM1 antagonist 74.4
CCCCOC(=O)C1=C(C)Nc2nnnn2C1c1ccc(OC)c(OC)c1OC (configuration not stated)	none
O=C(N/N=C/c1ccc(Cl)cc1)c1ccc2nc[nH]c2c1	CHRM1 antagonist 29
CCCCC(C(=O)NC1CCCC1)N(Cc1ccco1)C(=O)Cn1nnc(-c2ccc(F)cc2)n1 (configuration not stated)	none
Cn1c(-c2ccc3c(c2)OCO3)cnc1NCc1cccc(Cl)c1	CHRM1 antagonist 74
CN1CCC(OC(c2ccccc2)c2ccccc2)CC1	CHRM1 antagonist 100, CHRM5 antagonist 96
CNS(=O)(=O)c1cnccc1N1CCN(C)CC1	none
O=C(NC(=S)Nc1ccccn1)c1cncc(Br)c1	none
CC(C)(C)c1ccc(C(=O)N2CCC(=O)N([C@H](COCc3ccccc3)Cc3ccccc3)CC2)cc1	none (no result: CHRM1 antagonist, CHRM1 agonist, M1 PAM)
COC(=O)c1ccc(/C=N/NC(=O)c2ccc3nc[nH]c3c2)cc1	none
O=C1NCCc2c1[nH]c1ccccc21	none
Cc1c(C(=O)N(Cc2cccs2)C2CCS(=O)(=O)C2)oc2ccccc12 (configuration not stated)	none
O=C(Nc1nnc(-c2ccccc2Cl)o1)c1ccco1	none
C=C(C)CNC(=S)N/N=C(\C)c1ccc(-n2ccnc2)cc1	none
CC(C)Cn1c(SCC(=O)N2CCN(S(=O)(=O)c3ccccc3)CC2)nc2ccccc21	CHRM1 antagonist 29.6
CCOC(=O)C1=NN(c2ccccc2)C2C(=O)N(c3ccccc3OC)C(=O)C12 (configuration not stated)	CHRM5 antagonist 27
OC(CCN1CC2CCC(CC2)C1)(Cc1ccccc1)c1ccco1 (configuration not stated)	CHRM1 antagonist 85.5, CHRM5 antagonist 27.1
O=C(NCC(O)CN1CCOCC1)c1ccc([N+](=O)[O-])cc1 (configuration not stated)	none
COC(=O)c1ccc(CN2C(=O)NC3(CCCCC3)C2=O)cc1	none
O=C(NCCCN1CCCCC1)c1ccc2c(c1)NC(=O)c1ccccc1S2	CHRM1 antagonist 43
O=[N+]([O-])C(/C=C(\Cl)[N+](=O)[O-])=C1N(Cc2ccc(Cl)nc2)CCN1Cc1ccc(Cl)nc1	none
COc1ccccc1N(CC(O)Cn1c(C)nc2ccccc21)S(=O)(=O)c1ccccc1 (configuration not stated)	none
COC(=O)C1CCN(Cc2c(C(=O)N3C[C@@H](C)O[C@@H](C)C3)nc3ccc(Cl)cn23)CC1	M5 PAM 19.2
CCOC(=O)c1cnc(-n2nc(C)cc2C)nc1NCCc1ccccc1	none
O=C(COC(=O)C1CCC(=O)N1)Nc1ccc(Oc2ccccc2)cc1 (configuration not stated)	none
O=C1c2ccccc2C(=O)N1Cc1cc(Cl)c(O)c([N+](=O)[O-])c1	none
CN1/C(=C/c2cccc[n+]2CCO)Sc2ccccc21	none
CCOC(=O)[C@@H]1[C@H]2COc3ccccc3[C@H]2N2C(=O)N(c3ccc(C(F)(F)F)cc3)C(=O)[C@]12C	CHRM1 antagonist 34.2
O=C(CN1CCOCC1)N1c2ccccc2Sc2ccccc21	none
CC1(c2ccccc2Cl)NC(=O)N(CC(=O)NCc2ccc3c(c2)OCO3)C1=O (configuration not stated)	M1 PAM 29.0
Cc1nn(C(C)C(=O)NCCc2ccco2)c(=O)c2nn(-c3ccccc3)c(C)c12 (configuration not stated)	M5 PAM 23.5, M1 PAM 30.7
COc1ccc(C(=O)Nc2ccc(Cl)c(S(=O)(=O)Nc3ccccc3OC)c2)cc1	none
CCN1CCN(C(CNS(=O)(=O)c2ccc(Cl)cc2)c2ccccc2)CC1 (configuration not stated)	CHRM5 antagonist 28.4
Fc1ccc(/C=C2\CCCC3=C2Nc2ncnn2C3c2ccc(F)cc2)cc1 (configuration not stated)	CHRM1 antagonist 31.7
Cn1c(N)c(N2CCCCC2)c(=O)n(CC(=O)Nc2ccc(Cl)c(Cl)c2)c1=O	M5 PAM 19.0
O=S1(=O)CCC(NC(=S)Nc2ccccc2)C1 (configuration not stated)	M1 PAM 28.9
OCCC1CN(Cc2ccsc2)CCN1C1CCCC1 (configuration not stated)	CHRM1 antagonist 43.1
Cc1[nH]nc2c1/C(=N\O)CC(C)(C)C2	none
CCN1CCC(Nc2ccnc3cc(Cl)ccc23)CC1	none
CC(C)(C)n1ncc(Oc2ccccc2[N+](=O)[O-])c(Cl)c1=O	none
CCCSc1ccc(-c2nn(-c3ccccc3)cc2/C=C(/C#N)C(=O)N2CCOCC2)cc1	M5 PAM 44.2
CCN(CC)CCC/C(=N\O)C(O)(c1ccccc1)c1ccccc1	CHRM1 antagonist 95, CHRM5 antagonist 45
Cc1ccsc1C(=O)NCC(C)(C)N1CCOCC1	M5 PAM 22
COC(=O)CCCCCCCCCC[N+]1(C)CCCCC1	CHRM1 antagonist 64
COc1ccc(C)cc1S(=O)(=O)N1CCN(C(=O)c2ncoc2-c2cccc(C)c2)CC1	CHRM5 antagonist 28.5
OC(COc1ccccc1)CN1CCCCC1 (configuration not stated)	none

Screening results: PubChem, The Scripps Research Institute Molecular Screening Center
